Shown are actives, neighbours in structure and some others; about 1.7% of the full set was active somewhere.
STEP inh: inhibitors of human striatal-enriched phosphatase STEP. P54829. recombinant STEP, OMFP fluorogenic substrate, fluorescence. inhibition, % at 20 µM. 0.25% of 360,000 active;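 active = inhibition at 20 µM, scaled per plate between control wells, above about 37%, limit read from the data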;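 note: 0% = DMSO with enzyme and substrate and 100% = substrate only without enzyme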
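material = STEP tyrosine phosphatase | reagent = fluorogenic phosphatase substrate OMFP at 25 µM final | doses = single compound dose of 20 µM, 1% DMSO final | schedule = 20 min reaction, room temperature, in the dark | measured by = fluorescence, 480/540 nm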
SUMO1 PPI mod: alters human SUMO1 binding to SIM partners; P63165; SUMO1 binding to a labelled peptide, TR-FRET, 1 h; 0.33% of 360,000 active; inhibition, % at 20 µM; in the data active = inhibition above about 37%
Target sequence (P63165 whole entry, looked up): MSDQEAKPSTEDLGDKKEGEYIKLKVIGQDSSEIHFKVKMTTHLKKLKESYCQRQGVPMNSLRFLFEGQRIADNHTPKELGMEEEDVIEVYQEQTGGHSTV
Scp1 inh: blocks human Scp-1 phosphatase activity; Q9GZU7; inhibition, % at 20 µM; 0.88% of 340,000 active; Recombinant Scp1, phosphopeptide, malachite green phosphate absorbance;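 active = inhibition above about 50% at 20 µM, limit read from the data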;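 note: plate controls were DMSO wells with enzyme for no effect and wells lacking enzyme for full effect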
Target sequence (Q9GZU7 76-261 limits assumed): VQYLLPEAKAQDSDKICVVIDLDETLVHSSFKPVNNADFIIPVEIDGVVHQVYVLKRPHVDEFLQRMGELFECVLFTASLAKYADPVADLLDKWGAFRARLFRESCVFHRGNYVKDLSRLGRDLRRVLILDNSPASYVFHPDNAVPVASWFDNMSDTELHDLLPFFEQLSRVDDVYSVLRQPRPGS
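Material: truncated SCP-1 phosphatase (76-261aa) / Buffer or medium: 50 mM Tris acetate pH 5.5, 0.005% Tween-20, 10 mM MgCl2 / Compound dosing: one concentration, 20 µM, with 1.0% DMSO / Incubation: 45 min room-temperature reaction, 5 min colour, 30 min stabiliser / Detection: colorimetric free-phosphate detection, absorbance 630 nm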
LMPTP block: LMPTP (human) inhibition; AID 651560; recombinant LMPTP-A, OMFP fluorogenic substrate, fluorescence intensity; 0.22% of 360,000 active; inhibition, % at 20 µM; P24666;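 active = compounds that cut the enzyme signal by at least half of the control window in the single-dose screen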;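 note: plate controls were DMSO wells with enzyme plus substrate for no effect and substrate without enzyme for full effect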
Target sequence (P24666 whole entry, looked up): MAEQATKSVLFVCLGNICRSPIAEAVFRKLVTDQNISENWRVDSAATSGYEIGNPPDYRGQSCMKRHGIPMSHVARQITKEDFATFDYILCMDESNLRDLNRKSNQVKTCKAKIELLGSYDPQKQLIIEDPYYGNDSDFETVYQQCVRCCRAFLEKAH
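Material: LMPTP-A; amount: 0.625 nM enzyme; doses: single 20 µM dose; times: reaction 50 min, room temperature, dark; technique: fluorescence intensity of OMFP turnover product; benchmarks: no-enzyme and uninhibited controls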
DNMT1 inh: blocks human DNA methyltransferase DNMT1 | AID 588458 | inhibition (reported as % activation of signal), % at 10 µM | DNMT1 molecular beacon, Hinp1I cleavage, fluorescence | 0.83% of 360,000 active; in the data active = inhibition above about 50%
Scp1 confirm: confirmation of human Scp-1 phosphatase inhibitors | shares compounds with Scp1 inh | 61% of 2,500 active | inhibition, % at 20 µM | recombinant SCP-1 catalytic domain, phosphate release, malachite green absorbance;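 note: plate controls were DMSO with enzyme for no effect and buffer wells lacking enzyme for full effect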
Scp-1 MG ctr: colorimetric interference in Scp-1 counter-screen; shares compounds with Scp1 inh; Colorimetric interference counterscreen, malachite green absorbance 630 nm; apparent inhibition (interference), % at 20 µM; 2,500 tested, under 10 active; AID 540313;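 note: compounds added after enzyme reaction finished so only phosphate colour detection is probed; plate controls were DMSO wells with completed Scp-1 reaction for no effect and substrate wells lacking enzyme for full effect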
Scp1 DSF: Scp-1 (human) binding by thermal shift; shares compounds with Scp1 inh; Recombinant SCP1, Sypro Orange thermal shift Tm; thermal shift relative to vanadate control, % at 40 µM; 25% of 1,500 active; AID 540329;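 active = substances whose mean melting-temperature shift, as a percentage of the reference inhibitor's shift, reaches about 5.3%, limit read from the data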;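 note: 0% = Tm of DMSO wells and 100% = Tm with sodium orthovanadate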
Active calls of the source: *; · = no result given.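 Rule for the calls, unless noted: active = inhibition of at least 30% at 20 µM; inactive = the rest.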

SMILES	STEP inh	SUMO1 PPI mod	Scp1 inh	LMPTP block	DNMT1 inh	Scp1 confirm	Scp-1 MG ctr	others
COC(=O)/C(=C\Nc1ccc(OC)cc1)NC(=O)c1ccc(Cl)cc1Cl	2	-1	4	-2	-5	·	·
CN1CCN(C(=O)c2cccc(-c3cnc4cnc(-c5ccccc5Oc5ccccc5)cn34)c2)CC1	2	-5	·	-4	-3	·	·
Cc1nnsc1-c1c(C(=O)O)c(C)nn1-c1ccc(OC(F)(F)F)cc1	0	3	91*	-1	0	-8	-11
CC(/C=C/c1ccco1)=N\NC(=O)c1cc(C)[nH]n1	-2	4	52*	0	-15	24	-8
O=C(CCN1C(=O)/C(=C/c2ccc3c(c2)OCO3)SC1=S)Nc1cccc(C(=O)O)c1	7	0	69*	3	4	78*	-9	Scp1 DSF=11*
CC(=O)c1ccc(S(=O)(=O)N(CC(=O)NC2CC2)Cc2ccc(F)cc2)cc1	-2	-3	-5	1	-4	·	·
N#CC1=C(SCC(=O)Nc2ccc(C(=O)O)cc2)NC(=O)CC1c1ccco1 (centres undefined)	22	27	52*	0	28	46*	-14	Scp1 DSF=5
COC(=O)[C@]12CCCCC=C1N(Cc1ccc3c(c1)OCO3)C(=O)[C@H](CC(=O)NCc1ccc(C)o1)C2	·	-2	·	0	·	·	·
COc1ccc2c(C)cc(SCC(=O)Nc3nsc(-c4ccc(C)cc4)n3)nc2c1	0	-1	3	3	0	·	·
COc1ccccc1Cc1c(C2CCCCC2)nc2ccc(Cl)cn12	1	-1	·	2	-4	·	·
O=C(N/N=C/c1ccncc1)c1ccc(NC(=O)c2cccc(Cl)c2)cc1	31	5	68*	10	-11	35*	-16	Scp1 DSF=15*
O=C(Nc1ccc(Oc2ccccc2)cc1)c1csc([C@@H]2C[C@H](O)[C@@H](CO)O2)n1	-4	5	·	-1	0	·	·
O=C(N=C1SC2CS(=O)(=O)CC2N1Cc1ccccc1Cl)C1CC1 (centres undefined)	0	-3	-6	1	1	·	·
O=C(COC(=O)Cc1cccc(C(F)(F)F)c1)NCc1ccco1	8	11	77*	1	92*	68*	-8	Scp1 DSF=0
CCNC(=S)N/N=C/c1c(C)nn(-c2cccc(Cl)c2)c1Cl	0	-5	11	1	-2	·	·
O=C(c1cc2nc(-c3ccc(F)cc3)cc(C(F)(F)F)n2n1)N1CCOCC1	-2	-3	53*	-3	-1	-14	-9
CC(C)c1cc(C(=O)N2CCCC(Nc3ccc(F)cc3)C2)n[nH]1 (centres undefined)	1	2	-8	-1	2	·	·
COc1ccc(-c2c(C#Cc3ccsc3)c3cc(Br)ccc3n2C)cc1	-3	-1	-11	2	2	·	·
CCOC(=O)[C@]12CCCC=C1N(CCC1=CCCCC1)C(=O)[C@H](CC(=O)NCc1cccc(C(F)(F)F)c1)C2	·	1	·	5	·	·	·
C=CCn1c(SCC(=O)NNC(=O)Nc2ccc(C)cc2)nnc1-c1ccccc1	1	2	-11	-2	0	·	·
Cc1ccc(OCC(=O)N2c3ccccc3NC(=O)C2(C)C)c([N+](=O)[O-])n1	-1	7	4	-2	0	·	·
CCc1oc2ccccc2c1C(=O)CCN1CCCCC1	1	-1	57*	-1	3	14	-2
Nc1c(C(=O)OCC(=O)Nc2cccc([N+](=O)[O-])c2)[nH]c(=O)[nH]c1=O	9	3	67*	33	-3	65*	-1	Scp1 DSF=6.1*
CC(C)(C)OC(=O)NCCCCCc1cn(CC(=O)NCCCCCCCCCCC(=O)N2CCN(C(=O)OC(C)(C)C)CC2)nn1	-4	14	61*	1	33	29	-17
Cc1ccc(/C=C(\C#N)C(=O)NCC2CCCO2)o1 (centres undefined)	1	-10	1	0	-4	·	·
SMILES	STEP inh	SUMO1 PPI mod	Scp1 inh	LMPTP block	DNMT1 inh	Scp1 confirm	Scp-1 MG ctr	others
CC1(C)CC(=O)C=C(Nc2ccc(C(=O)O)c(O)c2)C1	-1	-3	-2	0	2	·	·
CC1CCN(CC(=O)Nc2nn(-c3ccccc3)nc2C(N)=O)CC1	-3	5	-5	-1	1	·	·
O=C(N/N=C/C=C/c1ccccc1[N+](=O)[O-])c1cccs1	-5	-16	-8	-1	0	·	·
CC(=O)Nc1ccc(/C(C)=N/NC(=O)c2ccc(COc3ccccc3Cl)o2)cc1	24	21	104*	3	21	65*	-7	Scp1 DSF=-26
Cc1ccc(S(=O)(=O)N2CCCC2)cc1C(=O)NCc1ccccc1CN1CCCC1	1	-4	0	-1	-4	·	·
COc1ccc(CN(C)C(=O)c2cccc(NS(=O)(=O)c3ccccc3)c2)cc1F	1	6	17	-2	1	·	·
CN(C)c1cc(N/N=C\c2ccccc2)nc(N(C)C)n1	2	20	-3	7	5	·	·
COc1cc2c(cc1NC(=S)NC(=O)/C=C/c1ccc(OC)c(OC)c1)oc1ccccc12	-2	-3	-1	3	3	·	·
Cc1ccc(Cl)cc1NC(=O)C1CCCN(S(C)(=O)=O)C1 (centres undefined)	2	-2	-6	-2	1	·	·
COc1ccc(C(=O)c2ccc(OC)c(OC)c2)cc1OC	0	1	-5	-2	2	·	·
COc1ccc(-c2ccc(/C=N/NC(=O)c3cccnc3)o2)c([N+](=O)[O-])c1	32	-14	96*	53*	-1	82*	-12	Scp1 DSF=4
CCOc1ccc(OCCCC(=O)N2CCN(S(=O)(=O)c3ccc(Cl)cc3)CC2)cc1	3	6	56*	-1	4	79*	-20	Scp1 DSF=-3
CNc1ccc(-c2ccccc2CO)cn1	-1	-3	·	0	4	·	·
C#CCSc1nnc(CNS(=O)(=O)c2ccc(Br)cc2)n1C	3	-1	-2	0	0	·	·
CC(C(=O)N(C)C1CCS(=O)(=O)C1)N1C(=O)/C(=C/c2ccco2)SC1=S (centres undefined)	3	-15	23	1	20	·	·
CN(CCCC1CCCC1)C(=O)c1cc(COc2ccc(F)c(F)c2)on1	4	3	63*	5	-5	-6	-7
O=C(N/N=C/c1ccco1)c1ccc(NC(=O)c2ccc(Cl)cc2)cc1	10	5	77*	63*	36	40*	-6	Scp1 DSF=0

Bioassay records: PubChem BioAssay, Sanford-Burnham Center for Chemical Genomics
